Measured values reported in ChEMBL document CHEMBL1667769, “Sodium [2'-[(cyclopropanecarbonyl-ethyl-amino)-methyl]-4'-(6-ethoxy-pyridin-3-yl)-6-methoxy-biphenyl-3-yl]-acetate (AM432): a potent, selective prostaglandin D2 receptor antagonist” (Bioorg Med Chem Lett, 2011).
pIC50: −log10 of the molar value. Active and inactive are the calls of the source. The calls are words filed in the database; no cut-off is given here.

Tests used:
[1] = target: T1, Prostaglandin D2 receptor 2 (Homo sapiens, UniProt Q9Y5Y4); assay: Displacement of [3H]PGD2 from human CRTh2 receptor expressed in 293 cells by liquid scintillation counting in presence of 0.2 % HSA; assay type: cell-based, HEK293
T1 sequence (Q9Y5Y4 whole entry): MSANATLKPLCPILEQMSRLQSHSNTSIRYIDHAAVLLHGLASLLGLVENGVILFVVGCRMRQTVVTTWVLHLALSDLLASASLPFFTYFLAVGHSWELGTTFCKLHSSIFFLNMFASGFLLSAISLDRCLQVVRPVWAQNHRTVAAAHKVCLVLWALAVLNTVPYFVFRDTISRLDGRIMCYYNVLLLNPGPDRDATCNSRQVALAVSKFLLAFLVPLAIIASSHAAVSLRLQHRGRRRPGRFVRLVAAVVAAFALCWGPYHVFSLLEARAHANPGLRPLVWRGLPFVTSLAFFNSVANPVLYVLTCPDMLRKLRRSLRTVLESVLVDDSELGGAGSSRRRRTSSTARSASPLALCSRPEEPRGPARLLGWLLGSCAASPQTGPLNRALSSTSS
Summary of the method: (§1)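 Membranes from 293 cells stably expressing human DP₂ incubated with [³H]-PGD₂ and increasing compound concentrations. Membranes harvested and washed; bound [³H]-PGD₂ counted. IC₅₀ taken as concentration giving 50% inhibition of binding. Run without and with 0.2% human serum albumin. Values averaged from three experiments (five for the lead).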

[2] = target: T1, Prostaglandin D2 receptor 2; assay: Displacement of [3H]PGD2 from human CRTh2 receptor expressed in 293 cells by liquid scintillation counting; assay type: cell-based, HEK293; summary of the method: as §1
Mus musculus [3] = assay: Antiinflammatory activity against cigarette smoke-induced lung inflammation in BALB/c mouse assessed as reduction in bronchoalveolar lavage fluid macrophages at 50 mg/kg, po for 2 days; assay type: functional, organism-based; parameters: dose 50 mg/kg
Summary of the method: (§2)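 Mice exposed to cigarette smoke. Oral dosing at 10 or 50 mg/kg, or 0.5% methylcellulose vehicle, on days −1 through 2. On day 3, euthanized by isoflurane inhalation, then bronchoalveolar lavage with differential counts of neutrophils, lymphocytes and macrophages.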

Mus musculus [4] = assay: Antiinflammatory activity against cigarette smoke-induced lung inflammation in BALB/c mouse assessed as reduction in bronchoalveolar lavage fluid neutrophils at 10 mg/kg, po for 2 days; assay type: functional, organism-based; parameters: dose 10 mg/kg; summary of the method: as §2
Mus musculus [5] = assay: Antiinflammatory activity against cigarette smoke-induced lung inflammation in BALB/c mouse assessed as reduction in bronchoalveolar lavage fluid neutrophils at 50 mg/kg, po for 2 days; assay type: functional, organism-based; parameters: dose 50 mg/kg; summary of the method: as §2
[6] = Cmax in dog at 2.5 mg/kg, po or 2 mg/kg, iv; details: in vivo
[7] = Clearance in dog at 2.5 mg/kg, po or 2 mg/kg, iv; details: in vivo
[8] = target: Peroxisome proliferator-activated receptor gamma (Homo sapiens, UniProt P37231); assay: Inhibition of PPAR gamma
Mus musculus [9] = assay: Antiallergic activity in BALB/c mouse assessed as reduction in ovalbumin-induced increase in nasal rubs at 10 mg/kg, po administered 21 to 25 days after ovalbumin challenge followed by intranasal ovalbumin challenge measured for 8 mins of post dose; assay type: functional, organism-based; parameters: dose 10 mg/kg
Cytochrome P450 2C9 = Cytochrome P450 2C9 (Homo sapiens, UniProt P11712); assay: Inhibition of human CYP2C9; assay type: ADME
Cytochrome P450 3A4 = Cytochrome P450 3A4 (Homo sapiens, UniProt P08684); assay: Inhibition of human CYP3A4; assay type: ADME
[10] = target: Prostaglandin G/H synthase 1 (Homo sapiens, UniProt P23219); assay: Inhibition of COX-1
[11] = target: T2, Peroxisome proliferator-activated receptor alpha (Homo sapiens, UniProt Q07869); assay: Inhibition of PPAR alpha
T2 sequence (Q07869 whole entry): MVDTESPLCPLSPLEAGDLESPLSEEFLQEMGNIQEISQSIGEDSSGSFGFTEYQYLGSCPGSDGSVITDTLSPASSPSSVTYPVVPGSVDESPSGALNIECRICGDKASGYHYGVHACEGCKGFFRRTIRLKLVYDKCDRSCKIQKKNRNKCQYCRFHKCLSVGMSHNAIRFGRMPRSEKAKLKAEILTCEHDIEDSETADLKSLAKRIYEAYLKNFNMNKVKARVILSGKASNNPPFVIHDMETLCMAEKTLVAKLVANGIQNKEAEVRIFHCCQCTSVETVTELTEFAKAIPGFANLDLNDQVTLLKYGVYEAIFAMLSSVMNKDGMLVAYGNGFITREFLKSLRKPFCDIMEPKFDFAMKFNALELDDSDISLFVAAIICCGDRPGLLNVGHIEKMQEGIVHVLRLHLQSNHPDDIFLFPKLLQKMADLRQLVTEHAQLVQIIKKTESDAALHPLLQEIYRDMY

Thromboxane A2 receptor = target: T3, Thromboxane A2 receptor (Homo sapiens, UniProt P21731); assay: Displacement of [3H]SQ-29548 from TP receptor in human platelet membrane; assay type: cell membranes
T3 sequence (P21731 whole entry): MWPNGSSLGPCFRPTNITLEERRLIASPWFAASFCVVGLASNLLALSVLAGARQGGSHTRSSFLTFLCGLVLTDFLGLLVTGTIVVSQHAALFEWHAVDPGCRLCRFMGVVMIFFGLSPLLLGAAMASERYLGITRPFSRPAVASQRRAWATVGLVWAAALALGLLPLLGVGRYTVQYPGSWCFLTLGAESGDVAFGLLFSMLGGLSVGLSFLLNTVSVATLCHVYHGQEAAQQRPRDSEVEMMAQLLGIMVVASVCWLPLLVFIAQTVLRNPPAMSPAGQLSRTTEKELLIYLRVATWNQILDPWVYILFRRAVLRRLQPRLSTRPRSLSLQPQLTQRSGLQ
Summary of the method: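 Human TP binding using human platelet membranes and ³H-SQ-29548.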

Mus musculus [12] = assay: Antiinflammatory activity against cigarette smoke-induced lung inflammation in BALB/c mouse assessed as reduction in bronchoalveolar lavage fluid lymphocytes at 50 mg/kg, po for 2 days; assay type: functional, organism-based; parameters: dose 50 mg/kg; summary of the method: as §2
Mus musculus [13] = assay: Antiinflammatory activity against cigarette smoke-induced lung inflammation in BALB/c mouse assessed as reduction in bronchoalveolar lavage fluid macrophages at 10 mg/kg, po for 2 days; assay type: functional, organism-based; parameters: dose 10 mg/kg; summary of the method: as §2
[14] = target: Peroxisome proliferator-activated receptor delta (Homo sapiens, UniProt Q03181); assay: Inhibition of PPAR beta
Mus musculus [15] = assay: Antiallergic activity in BALB/c mouse assessed as reduction in ovalbumin-induced increase in nasal sneezes at 10 mg/kg, po administered 21 to 25 days after ovalbumin challenge followed by intranasal ovalbumin challenge measured for 8 mins of post dose; assay type: functional, organism-based; parameters: dose 10 mg/kg
Mus musculus [16] = assay: Antiinflammatory activity against cigarette smoke-induced lung inflammation in BALB/c mouse assessed as reduction in bronchoalveolar lavage fluid lymphocytes at 10 mg/kg, po for 2 days; assay type: functional, organism-based; parameters: dose 10 mg/kg; summary of the method: as §2
[17] = Half life in dog at 2.5 mg/kg, po or 2 mg/kg, iv; details: in vivo
hERG (KCNH2) = hERG (KCNH2) (Homo sapiens, UniProt Q12809); assay: Inhibition of human ERG at 10 uM by patch-clamp analysis
Cytochrome P450 2C19 = Cytochrome P450 2C19 (Homo sapiens, UniProt P33261); assay: Inhibition of human CYP2C19; assay type: ADME
Cytochrome P450 2D6 = Cytochrome P450 2D6 (Homo sapiens, UniProt P10635); assay: Inhibition of human CYP2D6; assay type: ADME
Canis familiaris = assay: AUC in dog at 2.5 mg/kg, po or 2 mg/kg, iv; details: in vivo
Cytochrome P450 1A2 = target: T4, Cytochrome P450 1A2 (Homo sapiens, UniProt P05177); assay: Inhibition of human CYP1A2; assay type: ADME
T4 sequence (P05177 whole entry): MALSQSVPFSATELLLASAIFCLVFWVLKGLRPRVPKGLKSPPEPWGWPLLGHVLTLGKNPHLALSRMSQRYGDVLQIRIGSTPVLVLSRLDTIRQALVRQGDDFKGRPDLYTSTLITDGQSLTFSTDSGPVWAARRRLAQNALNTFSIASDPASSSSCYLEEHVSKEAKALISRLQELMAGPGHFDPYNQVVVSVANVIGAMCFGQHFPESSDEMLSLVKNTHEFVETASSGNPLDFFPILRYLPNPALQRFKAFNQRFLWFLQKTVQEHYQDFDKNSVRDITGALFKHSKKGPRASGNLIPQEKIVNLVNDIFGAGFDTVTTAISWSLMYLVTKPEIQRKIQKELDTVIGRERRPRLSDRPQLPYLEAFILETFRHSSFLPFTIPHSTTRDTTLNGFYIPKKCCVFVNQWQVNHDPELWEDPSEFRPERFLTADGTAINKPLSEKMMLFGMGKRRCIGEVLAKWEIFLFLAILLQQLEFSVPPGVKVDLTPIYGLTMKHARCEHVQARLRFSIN

[18] = target: T5, Prostaglandin D2 receptor (Homo sapiens, UniProt Q13258); assay: Displacement of [3H]PGD2 from DP1 in human platelet membrane; assay type: cell membranes
T5 sequence (Q13258 whole entry): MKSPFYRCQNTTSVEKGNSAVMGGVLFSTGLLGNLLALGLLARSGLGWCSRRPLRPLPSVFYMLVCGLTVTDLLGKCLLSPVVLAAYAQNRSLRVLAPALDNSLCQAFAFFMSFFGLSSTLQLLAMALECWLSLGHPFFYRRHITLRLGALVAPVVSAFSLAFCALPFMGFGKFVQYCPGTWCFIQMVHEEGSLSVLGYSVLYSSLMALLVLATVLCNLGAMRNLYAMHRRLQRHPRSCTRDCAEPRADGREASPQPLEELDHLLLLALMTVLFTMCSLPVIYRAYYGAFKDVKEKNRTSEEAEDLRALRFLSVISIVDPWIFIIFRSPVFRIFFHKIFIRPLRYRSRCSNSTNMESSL
Summary of the method: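 Human DP₁ binding using ³H-PGD₂ and human platelet membranes.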

Prostacyclin receptor = Prostacyclin receptor (Homo sapiens, UniProt P43119); assay: Displacement of [3H]iloprost from IP receptor in human 293 cell membrane; assay type: cell membranes
Summary of the method: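 Human IP binding using hIP/293 membranes and ³H-iloprost.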

[19] = target: T6, Prostaglandin G/H synthase 2 (Homo sapiens, UniProt P35354); assay: Inhibition of COX-2
T6 sequence (P35354 whole entry): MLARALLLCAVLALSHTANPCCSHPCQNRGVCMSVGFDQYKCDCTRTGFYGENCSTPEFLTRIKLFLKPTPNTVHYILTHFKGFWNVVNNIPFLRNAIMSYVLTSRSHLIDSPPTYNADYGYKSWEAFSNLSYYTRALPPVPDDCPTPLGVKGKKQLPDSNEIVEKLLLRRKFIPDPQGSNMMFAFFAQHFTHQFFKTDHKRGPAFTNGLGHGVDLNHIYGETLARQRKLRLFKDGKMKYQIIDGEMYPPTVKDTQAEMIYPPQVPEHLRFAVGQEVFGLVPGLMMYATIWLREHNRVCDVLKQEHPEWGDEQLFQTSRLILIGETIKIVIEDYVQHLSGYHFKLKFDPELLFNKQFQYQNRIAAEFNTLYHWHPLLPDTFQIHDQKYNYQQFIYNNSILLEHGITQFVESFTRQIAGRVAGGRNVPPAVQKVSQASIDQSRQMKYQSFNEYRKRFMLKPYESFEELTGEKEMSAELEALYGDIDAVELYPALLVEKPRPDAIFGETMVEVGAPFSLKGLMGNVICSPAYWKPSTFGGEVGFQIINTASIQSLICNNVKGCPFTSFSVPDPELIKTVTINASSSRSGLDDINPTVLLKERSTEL

Sequence of Peroxisome proliferator-activated receptor delta (Q03181 whole entry, looked up): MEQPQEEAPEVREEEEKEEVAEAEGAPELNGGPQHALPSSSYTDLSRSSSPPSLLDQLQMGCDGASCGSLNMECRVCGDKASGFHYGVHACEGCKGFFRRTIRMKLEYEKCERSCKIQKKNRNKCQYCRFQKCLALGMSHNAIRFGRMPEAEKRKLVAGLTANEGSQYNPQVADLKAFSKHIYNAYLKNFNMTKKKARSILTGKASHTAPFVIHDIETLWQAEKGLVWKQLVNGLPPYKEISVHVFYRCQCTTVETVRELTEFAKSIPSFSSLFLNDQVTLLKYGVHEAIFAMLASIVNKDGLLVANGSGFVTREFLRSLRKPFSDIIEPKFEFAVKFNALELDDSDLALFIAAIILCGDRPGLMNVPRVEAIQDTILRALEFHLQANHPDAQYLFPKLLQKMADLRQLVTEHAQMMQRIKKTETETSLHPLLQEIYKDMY
Sequence of Cytochrome P450 2C9 (P11712 whole entry): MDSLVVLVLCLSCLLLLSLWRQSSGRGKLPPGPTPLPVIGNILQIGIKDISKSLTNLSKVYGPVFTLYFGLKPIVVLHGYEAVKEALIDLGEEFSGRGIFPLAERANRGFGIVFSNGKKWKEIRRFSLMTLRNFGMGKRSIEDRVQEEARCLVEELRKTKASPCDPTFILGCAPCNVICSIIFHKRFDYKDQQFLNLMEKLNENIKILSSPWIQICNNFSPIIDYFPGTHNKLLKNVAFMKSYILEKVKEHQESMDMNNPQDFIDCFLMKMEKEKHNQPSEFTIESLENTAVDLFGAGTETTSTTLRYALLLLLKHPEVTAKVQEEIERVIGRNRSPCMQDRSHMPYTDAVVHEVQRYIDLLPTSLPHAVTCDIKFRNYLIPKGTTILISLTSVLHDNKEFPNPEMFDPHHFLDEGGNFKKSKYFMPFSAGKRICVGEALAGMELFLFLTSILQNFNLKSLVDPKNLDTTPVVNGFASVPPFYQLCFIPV
Sequence of Cytochrome P450 2C19 (P33261 whole entry): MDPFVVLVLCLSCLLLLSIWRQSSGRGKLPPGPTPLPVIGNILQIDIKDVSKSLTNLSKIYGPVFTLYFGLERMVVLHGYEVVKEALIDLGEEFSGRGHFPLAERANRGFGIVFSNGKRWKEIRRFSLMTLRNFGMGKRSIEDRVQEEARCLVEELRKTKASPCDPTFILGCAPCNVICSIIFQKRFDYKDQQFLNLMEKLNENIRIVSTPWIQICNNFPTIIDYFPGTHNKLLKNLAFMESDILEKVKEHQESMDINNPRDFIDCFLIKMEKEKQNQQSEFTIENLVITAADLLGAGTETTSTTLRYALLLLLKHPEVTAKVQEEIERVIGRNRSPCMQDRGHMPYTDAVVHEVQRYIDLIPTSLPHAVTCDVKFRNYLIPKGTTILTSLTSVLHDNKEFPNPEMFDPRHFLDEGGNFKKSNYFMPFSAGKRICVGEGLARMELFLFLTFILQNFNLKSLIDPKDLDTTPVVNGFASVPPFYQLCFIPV
Sequence of Prostacyclin receptor (P43119 whole entry): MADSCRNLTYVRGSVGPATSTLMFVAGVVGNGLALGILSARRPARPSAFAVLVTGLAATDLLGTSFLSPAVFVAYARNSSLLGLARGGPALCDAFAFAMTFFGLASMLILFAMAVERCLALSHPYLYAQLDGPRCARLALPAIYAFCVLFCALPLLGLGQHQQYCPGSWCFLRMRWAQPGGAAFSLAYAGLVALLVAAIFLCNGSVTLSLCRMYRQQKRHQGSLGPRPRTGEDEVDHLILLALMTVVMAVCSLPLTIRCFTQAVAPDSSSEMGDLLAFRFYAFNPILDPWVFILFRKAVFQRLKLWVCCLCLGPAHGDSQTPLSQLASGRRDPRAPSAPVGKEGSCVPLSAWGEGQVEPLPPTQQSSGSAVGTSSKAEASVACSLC
Sequence of Cytochrome P450 2D6 (P10635 whole entry): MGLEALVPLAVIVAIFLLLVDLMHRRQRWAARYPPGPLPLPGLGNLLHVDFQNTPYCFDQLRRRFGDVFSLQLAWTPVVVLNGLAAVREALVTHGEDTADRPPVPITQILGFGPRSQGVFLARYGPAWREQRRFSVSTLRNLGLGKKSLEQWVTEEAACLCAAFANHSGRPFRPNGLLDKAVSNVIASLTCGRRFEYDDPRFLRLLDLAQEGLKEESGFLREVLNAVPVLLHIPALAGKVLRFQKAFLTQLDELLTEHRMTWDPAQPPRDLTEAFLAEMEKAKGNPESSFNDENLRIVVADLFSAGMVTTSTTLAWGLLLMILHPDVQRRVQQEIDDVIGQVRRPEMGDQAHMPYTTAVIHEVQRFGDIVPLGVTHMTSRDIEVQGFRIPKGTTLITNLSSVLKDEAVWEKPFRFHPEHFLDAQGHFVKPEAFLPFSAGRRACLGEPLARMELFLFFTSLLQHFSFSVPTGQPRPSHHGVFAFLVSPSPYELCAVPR
Sequence of hERG (KCNH2) (Q12809 whole entry): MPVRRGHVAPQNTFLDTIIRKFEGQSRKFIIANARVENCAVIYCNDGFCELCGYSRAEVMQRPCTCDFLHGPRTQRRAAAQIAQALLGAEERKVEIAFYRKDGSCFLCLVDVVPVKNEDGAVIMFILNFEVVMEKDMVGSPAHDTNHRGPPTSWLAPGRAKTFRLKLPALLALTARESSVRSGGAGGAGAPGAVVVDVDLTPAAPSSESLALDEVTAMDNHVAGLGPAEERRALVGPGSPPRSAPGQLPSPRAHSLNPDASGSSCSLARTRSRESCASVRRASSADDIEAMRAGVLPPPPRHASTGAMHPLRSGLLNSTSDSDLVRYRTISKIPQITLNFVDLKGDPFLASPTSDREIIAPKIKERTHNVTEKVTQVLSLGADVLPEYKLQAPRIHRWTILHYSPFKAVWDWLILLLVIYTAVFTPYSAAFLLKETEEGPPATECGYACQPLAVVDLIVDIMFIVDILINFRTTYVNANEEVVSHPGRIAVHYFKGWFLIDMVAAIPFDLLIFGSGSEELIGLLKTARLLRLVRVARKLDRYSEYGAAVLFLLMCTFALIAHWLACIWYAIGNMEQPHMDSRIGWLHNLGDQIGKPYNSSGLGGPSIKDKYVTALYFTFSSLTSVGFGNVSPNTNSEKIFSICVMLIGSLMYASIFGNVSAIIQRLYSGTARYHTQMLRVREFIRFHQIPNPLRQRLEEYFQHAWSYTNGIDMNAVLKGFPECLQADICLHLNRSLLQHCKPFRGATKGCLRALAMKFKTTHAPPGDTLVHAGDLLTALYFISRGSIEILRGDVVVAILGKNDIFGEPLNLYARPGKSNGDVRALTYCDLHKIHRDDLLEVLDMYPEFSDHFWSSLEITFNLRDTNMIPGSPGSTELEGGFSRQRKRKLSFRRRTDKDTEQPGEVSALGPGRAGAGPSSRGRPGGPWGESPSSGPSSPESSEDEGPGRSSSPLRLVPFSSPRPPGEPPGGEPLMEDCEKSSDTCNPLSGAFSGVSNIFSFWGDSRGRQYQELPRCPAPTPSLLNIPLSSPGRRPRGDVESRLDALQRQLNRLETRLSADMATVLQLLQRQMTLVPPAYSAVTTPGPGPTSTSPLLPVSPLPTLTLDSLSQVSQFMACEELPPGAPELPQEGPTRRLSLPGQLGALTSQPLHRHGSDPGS
Sequence of Peroxisome proliferator-activated receptor gamma (P37231 whole entry, looked up): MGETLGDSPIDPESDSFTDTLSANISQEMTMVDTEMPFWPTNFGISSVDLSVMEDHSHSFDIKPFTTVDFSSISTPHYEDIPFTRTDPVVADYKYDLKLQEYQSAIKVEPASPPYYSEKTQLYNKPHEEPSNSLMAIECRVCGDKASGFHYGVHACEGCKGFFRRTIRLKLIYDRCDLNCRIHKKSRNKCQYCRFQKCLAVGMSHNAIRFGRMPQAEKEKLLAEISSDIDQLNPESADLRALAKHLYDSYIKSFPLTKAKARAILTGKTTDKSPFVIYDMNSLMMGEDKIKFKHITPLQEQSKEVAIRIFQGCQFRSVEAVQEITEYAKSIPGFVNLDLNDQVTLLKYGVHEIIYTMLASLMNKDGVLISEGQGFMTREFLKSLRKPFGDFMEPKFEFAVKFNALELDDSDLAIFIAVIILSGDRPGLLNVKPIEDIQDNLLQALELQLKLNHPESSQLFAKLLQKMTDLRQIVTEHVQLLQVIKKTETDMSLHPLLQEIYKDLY
Sequence of Prostaglandin G/H synthase 1 (P23219 whole entry): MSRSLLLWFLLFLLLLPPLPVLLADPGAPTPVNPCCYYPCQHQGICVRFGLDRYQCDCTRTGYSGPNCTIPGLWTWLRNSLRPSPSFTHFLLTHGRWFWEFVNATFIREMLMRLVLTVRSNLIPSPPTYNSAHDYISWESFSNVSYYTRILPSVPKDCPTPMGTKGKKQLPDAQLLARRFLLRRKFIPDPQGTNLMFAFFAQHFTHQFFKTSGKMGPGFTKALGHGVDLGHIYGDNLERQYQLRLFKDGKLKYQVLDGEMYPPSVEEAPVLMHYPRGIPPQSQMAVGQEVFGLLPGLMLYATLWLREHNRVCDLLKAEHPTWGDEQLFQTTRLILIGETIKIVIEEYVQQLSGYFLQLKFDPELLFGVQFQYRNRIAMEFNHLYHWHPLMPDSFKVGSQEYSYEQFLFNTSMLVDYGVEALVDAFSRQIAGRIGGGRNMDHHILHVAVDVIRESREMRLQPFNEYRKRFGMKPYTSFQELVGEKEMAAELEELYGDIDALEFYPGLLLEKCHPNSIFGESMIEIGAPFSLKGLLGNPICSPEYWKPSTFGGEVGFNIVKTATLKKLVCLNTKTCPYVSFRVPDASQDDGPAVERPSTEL

## CCN(Cc1cc(-c2ncc(OC)cn2)ccc1-c1cc(CC(=O)O)ccc1OC)C(=O)C1CC1
[1]
  pIC50: 6.97
[2]
  pIC50: 7.57

## CCN(Cc1cc(C(=O)O)ccc1-c1cc(CC(=O)O)ccc1OC)C(=O)OCc1ccccc1
[1]
  pIC50: 6.60
[2]
  pIC50: 8.10

## CCOc1ccc(-c2ccc(-c3cc(CC(=O)[O-])ccc3OC)c(CN(CC)C(=O)C3CC3)c2)cn1.[Na+]
Mus musculus [3]
  Activity: Active
[1]
  pIC50: 7.51
Mus musculus [4]
  Activity: Active
Mus musculus [5]
  Activity: Active
[6]
  Cmax: 30 µM
[7]
  clearance: 0.5 mL/min/kg
[8]
  pIC50: < 3.60
Mus musculus [9]
  Activity: Active
Cytochrome P450 2C9
  pIC50: < 4.30
Cytochrome P450 3A4
  pIC50: < 4.30
[10]
  pIC50: < 4.00
[11]
  pIC50: < 3.60
Thromboxane A2 receptor
  pIC50: < 4.00
Mus musculus [12]
  Activity: Active
Mus musculus [13]
  Activity: inactive
[14]
  pIC50: < 3.60
Mus musculus [15]
  Activity: Active
Mus musculus [16]
  Activity: inactive
[17]
  half-life: 6 h
hERG (KCNH2)
  inhibition at 10 µM: 11%
Cytochrome P450 2C19
  pIC50: < 4.30
Cytochrome P450 2D6
  pIC50: < 4.30
Canis familiaris
  AUC: 87 µg/mL
[2]
  pIC50: 8.22
Cytochrome P450 1A2
  pIC50: < 4.30
[18]
  pIC50: 4.57
Prostacyclin receptor
  pIC50: < 4.00
[19]
  pIC50: < 4.00

## CCN(Cc1cc(-c2cnn(C)c2)ccc1-c1cc(CC(=O)O)ccc1OC)C(=O)C1CC1
[1]
  pIC50: 7.43
[2]
  pIC50: 7.57

## CCN(Cc1cc(C(C)(C)O)ccc1-c1cc(CC(=O)O)ccc1OC)C(=O)OCc1ccccc1
[1]
  pIC50: 7.62
[2]
  pIC50: 7.92

## CCN(Cc1cc(S(C)(=O)=O)ccc1-c1cc(CC(=O)O)ccc1OC)C(=O)OCc1ccccc1
[1]
  pIC50: 8.15
[2]
  pIC50: 8.30
